# pPAFAH FP inh: pPAFAH enzyme inhibitors, primary screen, biochemical, fluorescence polarization, human. inhibition, % at 3.39 µM. 330,000 compounds, 1.5% hits. recombinant pPAFAH, FP-rhodamine probe fluorescence polarization;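 active = inhibition above the mean inhibition across the screen plus 3 SD, cut at about 25% in these data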;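 note: inhibitors block binding of the rhodamine activity-based probe so polarization drops; 0% = enzyme with DMSO and 100% = wells lacking pPAFAH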
# PAFAH2 FP inh: PAFAH2 enzyme inhibitors, primary screen, biochemical, fluorescence polarization, human. recombinant PAFAH2, FP-rhodamine activity probe. 340,000 compounds, 0.99% hits. Platelet-activating factor acetylhydrolase 2, cytoplasmic (Homo sapiens), Q99487. inhibition, % at 3.39 µM;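 active = inhibition above the mean over all tested compounds plus 3 SD, cut at about 30% in these data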;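 note: inhibitors block probe labeling of enzyme so polarization drops; 0% = enzyme with DMSO and 100% = wells lacking PAFAH2 protein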
# HTRA1 inhibitor: HTRA1 serine protease inhibitors, primary screen, biochemical, fluorescence polarization, HTS; Q92743; recombinant HTRA1, FP-rhodamine activity-based probe; inhibition, % at 5.96 µM; 340,000 compounds, 0.5% hits; AID 504803, 2011; in the data active = inhibition above about 36%;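 note: 0% = enzyme with DMSO and 100% = wells lacking enzyme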
# Target sequence (Q92743 whole entry, looked up): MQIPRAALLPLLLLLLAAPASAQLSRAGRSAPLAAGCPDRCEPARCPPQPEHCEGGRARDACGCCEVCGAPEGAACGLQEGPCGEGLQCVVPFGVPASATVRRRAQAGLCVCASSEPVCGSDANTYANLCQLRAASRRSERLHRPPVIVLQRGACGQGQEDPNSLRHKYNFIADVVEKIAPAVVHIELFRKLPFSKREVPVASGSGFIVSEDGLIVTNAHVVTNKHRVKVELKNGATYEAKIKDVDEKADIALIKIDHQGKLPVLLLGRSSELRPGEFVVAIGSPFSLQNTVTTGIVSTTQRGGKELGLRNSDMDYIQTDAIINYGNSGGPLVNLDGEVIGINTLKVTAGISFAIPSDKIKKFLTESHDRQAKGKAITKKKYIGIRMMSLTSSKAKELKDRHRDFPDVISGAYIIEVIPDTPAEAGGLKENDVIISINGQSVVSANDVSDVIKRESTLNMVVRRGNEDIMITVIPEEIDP
# ABHD4 inh: ABHD4 inhibitors, primary screen, biochemical, fluorescence polarization, mouse; (Lyso)-N-acylphosphatidylethanolamine lipase (Mus musculus), Q8VD66; purified mABHD4, FP-Rh probe fluorescence polarization; inhibition, % at 8.92 µM; 370,000 compounds, 0.54% hits;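 active = inhibition exceeding the mean over every tested compound plus 3 SD, cut at about 30% in these data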;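 note: 0% = plate median of compound wells and 100% = S159A mutant with DMSO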
#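 Assay system: mouse ABHD4 enzyme, wild type / Also added: fluorescent activity-based probe FP-Rh / Doses: single nominal dose of 8.92 µM, 0.89% DMSO final / Timing: 45 min compound pre-incubation plus 60 min probe step, 25 °C / Signal: FP readout, ex 525 nm / em 598 nm / Control set: S159A mutant/DMSO as 100%, compound-well median as 0%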
# PAFAH1B3 inh: PAFAH1B3 enzyme inhibitors, primary screen, biochemical, fluorescence polarization, human | Platelet-activating factor acetylhydrolase IB subunit alpha1 (Homo sapiens), Q15102 | 340,000 compounds, 0.28% hits | AID 492972, 2010 | recombinant PAFAH1B3, FP-rhodamine probe | inhibition, % at 3.39 µM;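 active = inhibition above the screen-wide average of all tested compounds plus 3 SD, cut at about 25% in these data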;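 note: 0% = enzyme with DMSO only and 100% = wells lacking PAFAH1B3 protein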
# PAFAH1B2 FP inh: PAFAH1B2 enzyme inhibitors, primary screen, biochemical, fluorescence polarization, human | Platelet-activating factor acetylhydrolase IB subunit alpha2 (Homo sapiens), P68402 | recombinant PAFAH1B2, FP-rhodamine activity probe | inhibition, % at 3.39 µM | 340,000 compounds, 1.2% hits | AID 492953, 2010;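 active = inhibition above the mean of all tested compounds plus 3 SD, cut at about 24% in these data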;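 note: 0% = enzyme with DMSO and 100% = wells lacking PAFAH1B2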
# Target sequence (P68402 whole entry, looked up): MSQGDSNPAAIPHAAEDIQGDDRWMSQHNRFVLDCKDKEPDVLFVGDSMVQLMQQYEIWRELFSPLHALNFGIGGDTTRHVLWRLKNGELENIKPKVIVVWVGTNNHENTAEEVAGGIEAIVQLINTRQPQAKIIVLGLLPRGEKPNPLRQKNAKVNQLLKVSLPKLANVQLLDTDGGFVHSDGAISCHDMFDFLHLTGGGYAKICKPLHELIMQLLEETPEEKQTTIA
# Starred values were filed as active, the others as inactive; . = no result given. Shown are actives, neighbours in structure and some others; about 2.8% of the full set was active somewhere.
SMILES,pPAFAH FP inh,PAFAH2 FP inh,HTRA1 inhibitor,ABHD4 inh,PAFAH1B3 inh,PAFAH1B2 FP inh
CC(C)=CCc1c(O)ccc2c1OC(c1ccc(O)c(O)c1)CC2=O (configuration not stated),20.5,7.4,22.6,13.4,14.6,5.8
O=C(C1CCCN1S(=O)(=O)c1ccc(Br)s1)N1CCN(c2ccccc2)CC1 (configuration not stated),.,.,.,6.7,.,.
CCOC(=O)Cc1nc(N2CCN(CCO)CC2)c2c(C)c(C(=O)OCC)sc2n1,.,.,.,0.1,.,.
CCCCCN(C(=O)CSc1n[nH]c(-c2ccc(C)cc2)n1)c1c(N)n(CCCC)c(=O)[nH]c1=O,-2.6,-1.9,-7.0,-1.9,4.2,29.2*
CC(=O)N(C)C1=C(O)c2ccccc2C(=O)C1=O,2.1,-1.8,4.4,4.8,4.2,0.4
CCOC(=O)C1CCN(C(=O)c2cc3cc4cc(OC)ccc4nc3o2)CC1,29.1*,5.3,-6.3,3.9,-3.2,0.7
Cc1ccc(-n2c(SCC(=O)c3ccc(O)c(O)c3)nnc2-c2ccccc2)cc1,.,.,.,2.9,.,.
CCCCCCSc1ccc(-c2nc3ccc(C)cn3c2NCCCC)cc1OC,.,.,.,8.9,.,.
Cc1noc(NS(=O)(=O)c2ccc(NC(=O)CCC3CCCCC3)cc2)c1C,32.0*,12.8,-7.9,-7.2,12.3,27.7*
Cc1ccc(OCC(=O)NCCC2=CCCCC2)cc1,2.0,4.0,0.7,-0.4,5.2,8.1
COc1ccc(S(=O)(=O)Nc2ccc3c(c2)CC(=O)N([C@@H](C)CO)C[C@@H](C)[C@@H](CN(C)Cc2ccccc2)O3)cc1,10.8,2.6,-17.6,-13.7,6.9,37.6*
CCOc1cc(CNc2ccc(N3CCOCC3)cc2)cc(Br)c1OCC,25.0*,7.3,33.4,14.4,8.0,3.6
O=C(NCc1ccccc1)C12CC3CC(CC(Br)(C3)C1)C2,5.9,-9.8,-3.1,5.2,12.9,34.7*
COc1cccc(NC(=O)CN(C)C(=O)c2cccc(NS(=O)(=O)c3ccc(Br)cc3)c2)c1,.,4.3,-12.8,-8.3,0.1,29.5*
COc1ccc(/C=N/NC(=O)c2ccc(CN3C(=O)c4cccc5cccc3c45)cc2)cc1O,4.9,-33.9,-49.2,-27.2,25.5,27.1*
C[C@@H]1O[C@@H](OC[C@H]2O[C@@H](Oc3cc(O)c4c(=O)cc(-c5ccc(O)c(O)c5)oc4c3)[C@H](O)[C@@H](O)[C@@H]2O)[C@H](O)[C@H](O)[C@H]1O,15.3,23.0,20.4,.,87.1*,75.3*
CCCC(=O)N1CCC[C@]2(CC[C@H](CCC(C)=O)O2)C1,.,.,.,-0.7,.,.
CCCCOC(=O)Nc1nnc(CCc2ccccc2)s1,26.4*,-1.5,-6.0,6.0,3.5,6.6
O=C1CSc2ccc(C(=O)N3CCCC(C(=O)N4CCOCC4)C3)cc2N1 (configuration not stated),.,.,.,2.7,.,.
O=C(CCc1ccccc1)N[C@H]1C(=O)CCC[C@]12C(=O)N(Cc1ccccc1)c1ccccc12,.,.,.,1.6,.,.
Nc1c(C(=O)OCC(=O)Nc2cccc([N+](=O)[O-])c2)[nH]c(=O)[nH]c1=O,25.3*,7.5,4.4,.,11.5,9.7
CCS(=O)(=O)N1CCCC(C(=O)NCCc2ccc(C)cc2)C1 (configuration not stated),0.0,6.7,-0.4,0.8,-2.3,5.4
O=C(O)CC/C(=C\c1ccccc1[N+](=O)[O-])c1nc2ccccc2s1,0.3,0.8,3.6,-1.3,1.6,2.8
COc1ccccc1N1CSC2=C(C#N)C(c3ccc(SC)cc3)CC(=O)N2C1 (configuration not stated),17.4,7.3,1.0,31.2*,3.7,4.0
COc1cc(/C=C2\SC(=S)N(CC(=O)O)C2=O)ccc1OS(=O)(=O)c1ccc(C)cc1,-2.5,8.4,-34.5,15.2,21.2,34.9*
SMILES,pPAFAH FP inh,PAFAH2 FP inh,HTRA1 inhibitor,ABHD4 inh,PAFAH1B3 inh,PAFAH1B2 FP inh
O=C(NCCCN1CCCC1=O)c1cc(NS(=O)(=O)c2ccc(F)cc2)cc(NS(=O)(=O)c2ccc(F)cc2)c1,33.6*,13.0,-2.4,-6.6,9.7,14.9
CCOc1ccc(C(=O)OCC(=O)N2CCOCC2)cc1OCC,9.2,6.6,-4.7,7.0,4.0,1.6
Cc1ccc(S(=O)(=O)N2CCOCC2)cc1C(=O)NCCc1ccc(Cl)cc1,0.5,0.1,6.1,-0.9,6.7,29.6*
O=C1C[C@@H](c2ccccc2)N=C2N(Cc3ccc4c(c3)OCO4)C/C(=C/c3ccccc3)N12,.,.,.,-14.7,.,.
COc1cccc(CNCCO)c1OCc1ccc(Cl)cc1,2.9,-2.2,-0.3,4.9,3.3,3.0
COc1ccc(S[C@]2(C(=O)N3CCN(c4ncccn4)CC3)CC(=O)N(c3ccc(Cl)cc3)[C@@H]2c2ccc(OC)cc2)cc1,.,.,.,4.0,.,.
O=C(O)c1ccc(NC(=O)c2cccc(C(=O)Nc3ccc(C(=O)O)cc3)n2)cc1,8.1,20.3,28.9,-15.1,40.0*,30.6*
COc1ccc(CCNC2CC(=O)N(CCc3ccccc3)C2=O)cc1 (configuration not stated),0.1,3.0,0.3,-2.2,-3.8,-0.9
O=C(NCCC1=CCCCC1)c1ccc(Cl)c(S(=O)(=O)Nc2ccccc2)c1,16.0,11.2,-38.6,-19.2,-8.3,27.9*
O=C(NN=C1CCCC1)c1cc(-c2ccc(F)cc2)nc2ccccc12,-7.6,2.9,-4.6,-5.4,-5.7,-2.5
CCc1ccc(-c2cn(C3CCCCC3)c(=S)[nH]2)cc1,29.6*,8.7,-1.8,25.1,5.6,0.7
O=C(NCCN1C(=O)C2C3C=CC(C3)C2C1=O)c1cc(Cl)cc(Cl)c1 (configuration not stated),.,.,.,4.3,.,.
CCC(CC)NC(=O)COC(=O)c1ccc(OCc2ccc(C(C)=O)cc2OC)c(OC)c1,26.6*,76.8*,-16.2,-13.5,4.2,-2.9
CN1CCN(c2cc(N3CCN(C(=O)c4ccco4)CC3)c3c4c(onc24)-c2ccccc2C3=O)CC1,10.8,4.8,63.1*,.,8.8,9.1
COc1ccc(C2CC2/C(C)=N/OC(=O)C2CC2)cc1 (configuration not stated),4.7,5.5,3.4,-2.5,8.7,-1.6
COc1cc(CNc2ccc(N3CCN(C(C)=O)CC3)cc2)ccc1OCc1ccc(F)cc1,31.0*,2.4,30.5,19.6,8.7,8.8

# Screens deposited in PubChem by The Scripps Research Institute Molecular Screening Center.
